ChEMBL document CHEMBL2202989, “New adamantane phenylalkylamines with σ-receptor binding affinity and anticancer activity, associated with putative antagonism of neuropathic pain” (J Med Chem, 2012)

Assays:
SK-HEP1 = experiment: Growth inhibition of human SKHEP1 cells after 48 hrs by SRB assay; assay type: functional; details: SK-HEP1, 48 h; for CC50: read-out: LC50 (the source's name)
How it was run: (§1)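 Cells grown in RPMI 1640 with 5% heat-inactivated FCS, 2 mM L-glutamine and antibiotics, 37 °C, 5% CO2. Seeded at 3500–30000 cells/well and left 24 h before dosing. DMSO solutions added at 10-fold dilutions from 100 to 0.01 μM for 48 h. Cells TCA-fixed and SRB-stained, absorbance read at 540 nm; GI50 derived against the time-zero plate.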

[1] = (§2) Growth inhibition of human NHDF cells after 48 hrs by SRB assay; assay type: cell-based; details: NHDF cells; how it was run: as §1
NHDF = experiment: as §2; assay type: cell-based; details: nhdf, 48 h; how it was run: as §1
OVCAR-5 = experiment: Growth inhibition of human OVCAR5 cells after 48 hrs by SRB assay; assay type: functional; details: OVCAR-5, 48 h; how it was run: as §1
U-251 = experiment: Growth inhibition of human U251 cells after 48 hrs by SRB assay; assay type: functional; details: U-251, 48 h; for CC50: read-out: LC50 (the source's name); how it was run: as §1
HUVEC = experiment: (§3) Growth inhibition of human HUVEC cells after 48 hrs by SRB assay; assay type: cell-based; details: huvec, 48 h; how it was run: as §1
[2] = as §3; assay type: cell-based; details: HUVEC cells; how it was run: as §1
BXPC-3 = experiment: Growth inhibition of human BxPC3 cells after 48 hrs by SRB assay; assay type: functional; details: BXPC-3, 48 h; how it was run: as §1
DU-145 = experiment: Growth inhibition of human DU145 cells after 48 hrs by SRB assay; assay type: functional; details: DU-145, 48 h; for CC50: read-out: LC50 (the source's name); how it was run: as §1
[3] = Growth inhibition of human MSC cells after 48 hrs by SRB assay; assay type: cell-based; how it was run: as §1
HL-60(TB) = experiment: Growth inhibition of human HL-60(TB) cells after 48 hrs by SRB assay; assay type: functional; details: HL-60, 48 h; for CC50: read-out: LC50 (the source's name)
How it was run: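 Cells kept in RPMI 1640 with 5% FCS at 37 °C, 5% CO2, and seeded 24 h before dosing. Compound given from DMSO at 10-fold dilutions, 100 to 0.01 μM, for 48 h. Cells fixed with TCA, stained with SRB, absorbance read at 540 nm. GI50 taken from a time-zero plate.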

HCT-15 = experiment: Growth inhibition of human HCT15 cells after 48 hrs by SRB assay; assay type: functional; details: HCT-15, 48 h; for CC50: read-out: LC50 (the source's name); how it was run: as §1
MIA PaCa-2 = experiment: Growth inhibition of human MIAPaCa2 cells after 48 hrs by SRB assay; assay type: functional; details: MIA PaCa-2, 48 h; how it was run: as §1
MCF7 = experiment: Growth inhibition of human MCF7 cells after 48 hrs by SRB assay; assay type: functional; details: MCF7, 48 h; for CC50: read-out: LC50 (the source's name); how it was run: as §1
PC-3 = experiment: Growth inhibition of human PC3 cells after 48 hrs by SRB assay; assay type: functional; details: PC-3, 48 h; for CC50: read-out: LC50 (the source's name); how it was run: as §1
[4] = read-out: LC50 (the source's name)

Row | SMILES | GI50 (SK-HEP1) [µM] | TGI (SK-HEP1) [µM] | CC50 (SK-HEP1) [µM] | GI50 at 48 h [1] [µM] | LC50 (NHDF) [µM] | TGI (NHDF) [µM] | GI50 (U-251) [µM] | TGI (U-251) [µM] | CC50 (U-251) [µM] | LC50 (HUVEC) [µM] | TGI (HUVEC) [µM] | GI50 at 48 h [2] [µM] | GI50 (BXPC-3) [µM] | LC50 (BXPC-3) [µM] | TGI (BXPC-3) [µM] | GI50 (DU-145) [µM] | TGI (DU-145) [µM] | CC50 (DU-145) [µM] | TGI [3] [µM] | GI50 (HL-60(TB)) [µM] | other results
1 | c1ccc(C(c2ccc(CN3CCCCC3)cc2)C23CC4CC(CC(C4)C2)C3)cc1 (stereo not drawn) | 7.46 | 38.4 | 0.0822 | 23.7 | 81.19 | 52.5 | 8.6 | 40.2 | 0.0758 | 72.47 | 21.7 | 5.11 | 15.8 | 0.0874 | 51.6 | 8.98 | 47.3 | 0.089 | 20.1 | 0.00591 | GI50 (OVCAR-5): 31.1 µM; TGI (OVCAR-5): 60.8 µM; CC50 (OVCAR-5; [4]): 0.0915 µM; TGI (HL-60(TB)): 0.0729 µM; CC50 (HL-60(TB)): 0.1 µM; GI50 (HCT-15): 8.8 µM; TGI (HCT-15): 79 µM; CC50 (HCT-15): 0.1 µM; GI50 (MIA PaCa-2): 7.98 µM; TGI (MIA PaCa-2): 43.2 µM; CC50 (MIA PaCa-2; [4]): 0.0813 µM; GI50 (MCF7): 8.89 µM; TGI (MCF7): 43 µM; CC50 (MCF7): 0.0806 µM; GI50 (PC-3): 6.07 µM; TGI (PC-3): 26.2 µM; CC50 (PC-3): 0.0813 µM
2 | c1ccc(C(c2ccc(CN3CCNCC3)cc2)C23CC4CC(CC(C4)C2)C3)cc1 (stereo not drawn) | 3.51 | 6.17 | 0.00884 | 3.66 | 9.73 | 6.69 | 3.41 | 5.92 | 0.00843 | 17.43 | 5.98 | 2.91 | 4.3 | 0.00951 | 6.9 | 4.23 | 17.8 | 0.0392 | 3.14 | 0.00448 | TGI (HL-60(TB)): 0.00759 µM; CC50 (HL-60(TB)): 0.1 µM; GI50 (HCT-15): 3.28 µM; TGI (HCT-15): 5.76 µM; CC50 (HCT-15): 0.00824 µM; GI50 (MCF7): 2.45 µM; TGI (MCF7): 5.51 µM; CC50 (MCF7): 0.00857 µM; GI50 (PC-3): 3.89 µM; TGI (PC-3): 7.52 µM; CC50 (PC-3): 0.0692 µM
